Results taken from ChEMBL document CHEMBL3232911, “Imidazolylchromanones containing non-benzylic oxime ethers: synthesis and molecular modeling study of new azole antifungals selective against Cryptococcus gattii” (2014).

Columns and labels:
Exophiala dermatitidis = assay: Antifungal activity against Exophiala dermatitidis assessed as total growth inhibition by micro-broth dilution method; format: functional
Procedure, shortened: (§1)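 Broth microdilution following CLSI methods for yeasts and filamentous fungi. Compounds dissolved in DMSO, serially diluted in growth medium, inoculum added, incubation at 35 °C. MIC taken as the lowest concentration giving total inhibition of fungal growth. Testing done in triplicate.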

Aspergillus fumigatus = assay: Antifungal activity against Aspergillus fumigatus assessed as total growth inhibition by micro-broth dilution method; format: functional; procedure, shortened: as §1
[1] = test system: Cryptococcus gattii species complex; assay: Antifungal activity against Cryptococcus gattii assessed as total growth inhibition by micro-broth dilution method; format: functional, Cryptococcus bacillisporus; procedure, shortened: as §1
Candida albicans = assay: Antifungal activity against Candida albicans assessed as total growth inhibition by micro-broth dilution method; format: functional; procedure, shortened: as §1

Row | Compound | MIC (Exophiala dermatitidis) [µg/mL] | MIC (Aspergillus fumigatus) [µg/mL] | MIC [1] [µg/mL] | MIC (Candida albicans) [µg/mL]
1 | O/N=C1\c2ccccc2OCC1n1ccnc1 (stereo unspecified) | > 128 | > 64 | > 64 | > 64
2 | O=[N+]([O-])O.c1ccc(OCCO/N=C2\c3ccccc3OCC2n2ccnc2)cc1 (racemic) | 128 | 32 | 2 | > 64
3 | Clc1ccc(OCCO/N=C2\c3ccccc3OCC2n2ccnc2)cc1.O=[N+]([O-])O (racemic) | 64 | 64 | 4 | > 64
4 | Clc1cccc(OCCO/N=C2\c3ccccc3OCC2n2ccnc2)c1.O=[N+]([O-])O (racemic) | 64 | 32 | 0.5 | > 64
5 | Fc1ccc(OCCO/N=C2\c3ccccc3OCC2n2ccnc2)cc1.O=[N+]([O-])O (racemic) | 128 | 64 | 4 | > 64
6 | Fc1cccc(OCCO/N=C2\c3ccccc3OCC2n2ccnc2)c1.O=[N+]([O-])O (racemic) | 64 | 64 | 2 | > 64
7 | Clc1ccc(OCCO/N=C2\c3ccccc3OCC2n2ccnc2)c(Cl)c1.O=[N+]([O-])O (racemic) | 128 | 64 | 2 | > 64
8 | OC(Cn1cncn1)(Cn1cncn1)c1ccc(F)cc1F [FLUCONAZOLE] | > 64 | > 64 | > 64 | 2
9 | CCC(C)n1ncn(-c2ccc(N3CCN(c4ccc(OCC5COC(Cn6cncn6)(c6ccc(Cl)cc6Cl)O5)cc4)CC3)cc2)c1=O (stereo unspecified) [ITRACONAZOLE] | 0.5 | 4 | 0.5 | 0.25
